TAAR1 antagonist: antagonists of human TAAR1; Q96RJ0; CHO RD-HGA16 TAAR1, Fluo-8 calcium fluorescence, antagonist; inhibition, % at 3 µM; 1.5% of 360,000 active; AID 624466;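 active = inhibition above a per-plate cutoff, the mean inhibition of test compounds on that plate plus 3 SD, cut at about 49% in these data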;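 note: 0% = DMSO plus EC80 beta-PEA response and 100% = DMSO alone without agonist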
Target sequence (Q96RJ0 whole entry, looked up): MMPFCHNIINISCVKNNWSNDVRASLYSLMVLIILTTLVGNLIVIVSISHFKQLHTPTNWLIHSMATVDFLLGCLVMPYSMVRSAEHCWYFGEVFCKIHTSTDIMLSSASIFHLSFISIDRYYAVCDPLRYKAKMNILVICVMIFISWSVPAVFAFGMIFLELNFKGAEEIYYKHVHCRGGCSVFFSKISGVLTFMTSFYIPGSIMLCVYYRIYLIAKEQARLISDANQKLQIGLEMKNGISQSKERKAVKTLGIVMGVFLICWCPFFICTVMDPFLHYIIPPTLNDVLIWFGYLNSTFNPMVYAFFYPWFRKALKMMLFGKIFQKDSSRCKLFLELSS
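Material: RD-HGA16 CHO cells with stable hTAAR1 and Gα16; Dosing: single nominal final test compound concentration of 3 µM; Schedule: seeding 17-24 h prior, 75-min 37 °C, 30-min RT dye loading; Detection: kinetic Fluo-8 calcium fluorescence measurement; Measure: % inhibition from peak post-agonist over basal fluorescence ratio; Benchmarks: vehicle and agonist controls.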
CHO parental Ca: counter-screen: ATP calcium response change in parental CHO cells | parental CHO-K1, ATP-induced calcium, Fluo-8 fluorescence | inhibition, % at 5.6 µM | 0.63% of 330,000 active | AID 463079;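 active = inhibition above that plate's mean sample inhibition plus 3 SD, cut at about 26% in these data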;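 note: 0% = ATP-challenged DMSO wells and 100% = DMSO wells without ATP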
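Material: parental CHO cells / Compound: single nominal dose of 5.6 µM per compound / Signal: Fluo-8 fluorescence / Replicates: singlicate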
GPR7 antag: human neuropeptides B/W receptor 1 antagonism. P48145. AID 1861. GPR7-expressing cells, fluorescence antagonist assay. 1.1% of 290,000 active. inhibition, % at 4.4 µM; in the data active = inhibition above about 16%, passing the limit was not always enough;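 note: cells stimulated with the agonist NPW; 0% = agonist with vehicle and 100% = vehicle without agonist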
Target sequence (P48145 whole entry, looked up): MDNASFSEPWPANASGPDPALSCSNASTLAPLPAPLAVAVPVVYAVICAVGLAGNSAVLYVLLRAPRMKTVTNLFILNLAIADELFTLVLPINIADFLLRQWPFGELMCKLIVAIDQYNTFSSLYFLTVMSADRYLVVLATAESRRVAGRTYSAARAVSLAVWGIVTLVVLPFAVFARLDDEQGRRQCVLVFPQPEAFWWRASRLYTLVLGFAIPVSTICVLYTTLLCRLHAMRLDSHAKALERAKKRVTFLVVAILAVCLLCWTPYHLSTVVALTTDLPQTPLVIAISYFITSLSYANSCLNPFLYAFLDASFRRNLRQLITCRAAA
TAAR1 ag: human TAAR1 agonism | Q96RJ0 | CHO RD-HGA16 TAAR1, Fluo-8 calcium fluorescence; vehicle wells 0%, saturating PEA agonist 100% | activation, % at 3 µM | 0.99% of 360,000 active;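 active = activation above the mean activation of all test compounds in the run plus 3 SD, cut at about 38% in these data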
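Test system: RD-HGA16 (CHO) cells co-expressing Gα16 and hTAAR1 | Doses: Single dose, 3 µM | Schedule: 17-24 h seeding, 75 min 37 °C dye, 30 min RT | Evaluation: % activation from peak over basal fluorescence ratio, DMSO-to-PEA scaled | Technique: Kinetic Fluo-8 calcium fluorescence | Benchmarks: Low control DMSO, high control PEA (EC100)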
OX1R antag-1: OX1R (human) antagonism | O43613 | OX1R-expressing cells, FRET antagonist read-out | inhibition, % at 6.6 µM | 1.8% of 330,000 active; in the data active = inhibition mostly above about 38%, no sharp cut-off; inactive = mostly below about 40%;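 note: 0% = agonist challenge alone and 100% = reference antagonist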
OX1R antag-2: human HCRTR1 antagonism; O43613; CHO/OX1R cells, Fluo-8 calcium fluorescence, orexin A; inhibition, % at 5 µM; 0.43% of 330,000 active;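 active = inhibition above its plate's threshold, mean inhibition of all tested compounds on the plate plus 3 SD, cut at about 37% in these data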;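 note: 0% = orexin A challenge wells and 100% = SB-334867-A antagonist wells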
TAAR1 ag conf: human TAAR1 agonism, confirmed. CHO RD-HGA16 TAAR1, Fluo-8 calcium fluorescence; scaled: DMSO 0%, maximal phenethylamine 100%. activation, % at 3 µM. shares compounds with TAAR1 ag. 82% of 2,400 active. AID 651783;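 active = activation above a cutoff set at the run's mean compound activation plus 3 SD, cut at about 39% in these data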
Ga16 ag counter: nonselective agonist in parental cells, TAAR1 agonist counter-screen | activation, % at 3 µM | 50% of 2,400 active | CHO-Ga16 parental, Fluo-8 calcium fluorescence; normalized to maximal ATP response, DMSO zero | shares compounds with TAAR1 ag;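 active = activation above the run cutoff, the mean activation over all tested wells plus 3 SD, cut at about 12% in these data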;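 note: 0% = DMSO wells and 100% = maximal ATP response on the peak over basal ratio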
TAAR1 desens: counter-screen for human TAAR1 agonists: agonists that desensitize TAAR1; shares compounds with TAAR1 ag; CHO RD-HGA16 hTAAR1, Fluo-8 calcium, beta-PEA response inhibition; inhibition, % at 3 µM; 46% of 2,400 active; AID 651951;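 active = inhibition above the run cutoff, the mean inhibition of all test compounds plus 3 SD, cut at about 49% in these data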;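 note: beta-PEA stimulus applied at its EC80; loss of beta-PEA calcium signal after compound pretreatment read as receptor desensitization; 0% = DMSO with beta-PEA at EC80 and 100% = DMSO alone without agonist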
Ga16 nonsel ant: nonselective Ga16 antagonist in TAAR1 agonist counter-screen; shares compounds with TAAR1 ag; CHO-Ga16 ATP-induced calcium, Fluo-8 fluorescence; inhibition, % at 3 µM; 39% of 2,400 active;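 active = inhibition above the plate's mean compound inhibition plus 3 SD, computed per plate, cut at about 22% in these data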;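 note: 0% = EC80 ATP with DMSO and 100% = DMSO wells without ATP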
* marks the source's active call; other numbers are inactive results; / = not tested or not shown. Rows were chosen to be rich in hits. Some 4.6% of all compounds tested hit in one or more screens of this group.

SMILES	TAAR1 antagonist	CHO parental Ca	GPR7 antag	TAAR1 ag	OX1R antag-1	OX1R antag-2	TAAR1 ag conf	Ga16 ag counter	TAAR1 desens	Ga16 nonsel ant
O=C(O)C1CC(=O)N(CCc2ccccc2)C1 (stereo not drawn)	16.8	-0.5	-1.4	43.7*	0.2	-18.2	71.7*	3.2	0.1	5.9
COc1cc(C)c(NC(=O)C(=S)NCCc2ccccc2)cc1C	78.9*	-13.8	-12.1	65.9*	13.0	-13.6	91.9*	2.4	85.4*	16.3
Cc1nc([N+](=O)[O-])c(Br)n1Cc1ccc(Cl)c(Cl)c1	36.8	/	2.4	51.0*	/	/	9.5	4.8	18.1	12.9
COc1ccc(NC(=O)c2nc(S(=O)(=O)Cc3cccc(C)c3)ncc2Cl)c(OC)c1	-0.6	-13.2	0.9	-0.3	15.0	-23.4	/	/	/	/
CCOC(=O)C1=CCN(S(=O)(=O)c2ccc(Cl)cc2)C1c1cccc(Br)c1 (stereo not drawn)	18.9	/	/	0.2	/	/	/	/	/	/
CCOC(=O)c1cc(NC(=O)c2cc(C)on2)cc(C(=O)OCC)c1	26.1	-15.4	13.5	44.0*	22.0	-12.4	19.2	4.0	2.2	2.5
O=C(c1cc2nc(-c3ccccc3)cc(C(F)(F)F)n2n1)N1CCN2CCCC2C1 (stereo not drawn)	-16.5	-9.8	5.1	0.2	28.4	-23.9	/	/	/	/
OCC1COC(c2ccccc2)=N1 (stereo not drawn)	-13.8	/	/	38.6*	/	/	6.4	1.9	9.8	11.6
O=C(Nc1cccn(Cc2ccccc2)c1=O)NC1CCCCC1	5.4	-19.6	-2.2	43.5*	12.9	-14.2	76.9*	39.7*	3.1	1.6
c1ccc(CCNC2=NCCS2)cc1	3.0	-3.2	-4.8	49.5*	10.3	-17.2	74.8*	0.9	27.6	8.4
Cc1cccc(NC(=S)N(C)C)c1C	-37.7	-11.2	-7.3	0.8	-1.7	-17.2	/	/	/	/
C#CC[N+](C)(C)CCCCCCCCCC	-27.7	9.3	3.1	1.0	6.4	-1.9	/	/	/	/
CC[C@@H]1C/C=C\Cc2ccccc2[C@@H](C(=O)C[C@@H](O)CC(C)=O)OC1=O	-7.2	-4.8	/	0.9	0.9	-15.4	/	/	/	/
COc1cccc(O)c1CN1CCC(C(=O)Nc2ccc(-c3cccc(C)c3)cc2)CC1	34.5	1.2	0.3	52.9*	2.8	-1.7	33.0	17.6*	40.9	36.8*
O=C(Nc1ccc(Cl)cc1)C1C2CCCCC21 (stereo not drawn)	59.3*	62.5*	22.6	56.8*	16.6	31.9	18.3	3.0	7.3	9.0
c1ccc2c(c1)CCN(c1nc3cc4c(cc3s1)OCCO4)C2	2.7	-14.7	-3.0	56.0*	28.2	-25.1	80.6*	3.0	37.8	9.6
N#Cc1cccc(NC(=O)Nc2cccs2)c1	17.5	25.5	-5.0	57.8*	31.7	20.9	74.3*	15.9*	39.8	26.7*
Cc1ccc(S(=O)(=O)NCCc2ccccc2)cc1	-3.5	-14.6	-5.1	0.4	4.7	-19.2	/	/	/	/
COc1ccc(Br)cc1CSC(=N)N	15.9	-9.3	9.0	46.0*	16.2	-14.1	70.7*	4.4	42.2	9.4
CCCc1c(C(=O)N/N=C/c2cccs2)nnn1-c1nonc1N	-13.6	-2.8	-18.9	65.2*	16.2	-7.5	26.8	19.2*	4.3	15.2
CN(C1CCCCC1)S(=O)(=O)c1ccc(C(=O)Nc2sc3c(c2C(N)=O)CC(C)(C)NC3(C)C)cc1	38.9	3.9	10.3	84.6*	21.9	8.5	58.3*	38.7*	28.1	34.8*
CC(C)[C@H](NC(=O)c1ccc(Cl)cc1Cl)C(=O)N1CCC[C@H]1C(=O)NCc1ccccc1	-3.9	/	/	-1.0	/	/	/	/	/	/
CCCCN(C)C(=O)c1ccc(Nc2nc(C(N)Cc3ccccc3)cs2)nc1 (stereo not drawn)	24.1	/	/	48.6*	/	/	72.9*	15.5*	53.7*	32.2*
Cc1cc(C(=O)CSc2nnnn2C)c(C)n1CCc1ccc(F)cc1	11.2	-11.1	2.1	43.8*	1.6	-15.0	63.4*	5.8	13.6	9.6
Cc1cc(C)nc(OC(C(=O)O)C(OCCc2ccccc2)(c2ccc(F)cc2)c2ccc(F)cc2)n1 (stereo not drawn)	1.0	-14.6	-14.8	121.7*	5.2	-19.6	127.8*	89.5*	25.7	4.9
SMILES	TAAR1 antagonist	CHO parental Ca	GPR7 antag	TAAR1 ag	OX1R antag-1	OX1R antag-2	TAAR1 ag conf	Ga16 ag counter	TAAR1 desens	Ga16 nonsel ant
CCCS(=O)(=O)NC(=O)C1(C)CCN(C(=O)c2ccccc2OC(C)=O)C1 (stereo not drawn)	-20.5	/	/	1.1	/	/	/	/	/	/
CCOCCCNC(=S)N1CCN(CC)CC1	6.9	0.9	8.1	1.9	6.6	4.4	/	/	/	/
CCOC(=O)c1ccc(Oc2cn[nH]c2-c2ccc(OCC(=O)NN)cc2O)cc1	34.5	-5.6	-16.6	86.1*	5.2	-3.6	46.7*	16.6*	26.8	21.3
C[C@@H]1CN([C@H](C)CO)S(=O)(=O)c2ccc(Br)cc2O[C@@H]1CN(C)Cc1ccc(-c2ccccc2)cc1	-28.2	/	/	0.5	/	/	/	/	/	/
Cc1cc(=O)[nH]c(Nc2cccc(F)c2)n1	9.8	24.2	-7.3	51.0*	8.3	5.0	81.1*	2.2	41.0	5.2
COc1ccccc1NC(=O)COc1cccc2c1CCNC2=O	7.7	-16.9	/	6.0	10.8	-6.5	/	/	/	/
O=C(CNC(=O)OCc1ccccc1)OC(c1ccccc1)c1ccccc1	-8.2	/	/	2.5	/	/	/	/	/	/
COc1ccccc1C(=O)NC(=S)NNC(=O)c1sc2ccccc2c1Cl	74.4*	-3.4	0.3	117.4*	43.3	9.2	165.5*	124.0*	106.0*	86.9*
CC(=O)c1ccc(NC(=O)CSc2nnc(-c3ccco3)o2)cc1	-11.3	8.1	15.9	5.6	2.1	-5.1	/	/	/	/
Cn1ncc(Cl)c1C(=O)Nc1ccc2c(c1)OCO2	-7.0	-3.7	-22.1	0.0	11.9	-1.8	/	/	/	/
Cc1cccc(NC(=O)c2ccc(Cl)c(S(=O)(=O)N3CCCC3)c2)n1	-5.0	-16.3	-13.1	3.2	28.4	-26.0	/	/	/	/
COc1ccc(C(C)(C)C)cc1NC(=O)CCc1c(C)noc1C	9.2	-18.6	/	-1.2	4.5	-9.3	/	/	/	/
Cc1ccccc1NC(=O)Cn1nnc(C(=O)NCc2ccco2)c1N	5.4	0.9	7.8	1.0	5.3	4.8	/	/	/	/

Screening results (PubChem)
